Measured values from ChEMBL document CHEMBL4311931, “Controlling cellular distribution of drugs with permeability modifying moieties” (Medchemcomm, 2019).

What was measured:
DLD-1 [1] = experiment: cells; conditions: Homo sapiens
DLD-1 [2] = experiment: cells; conditions: Homo sapiens; remark: listed apart in the source
[3] = Permeability of compound in 5% DMSO after 7 hrs by PAMPA; format: ADME; conditions: read-out: permeability
[4] = biological target: T1, 5-hydroxytryptamine receptor 1A (Homo sapiens, UniProt P08908); experiment: Antagonist activity at human 5HT1A expressed in BAF3 cells by fluorimetry analysis; format: cell-based
T1 sequence (P08908 whole entry): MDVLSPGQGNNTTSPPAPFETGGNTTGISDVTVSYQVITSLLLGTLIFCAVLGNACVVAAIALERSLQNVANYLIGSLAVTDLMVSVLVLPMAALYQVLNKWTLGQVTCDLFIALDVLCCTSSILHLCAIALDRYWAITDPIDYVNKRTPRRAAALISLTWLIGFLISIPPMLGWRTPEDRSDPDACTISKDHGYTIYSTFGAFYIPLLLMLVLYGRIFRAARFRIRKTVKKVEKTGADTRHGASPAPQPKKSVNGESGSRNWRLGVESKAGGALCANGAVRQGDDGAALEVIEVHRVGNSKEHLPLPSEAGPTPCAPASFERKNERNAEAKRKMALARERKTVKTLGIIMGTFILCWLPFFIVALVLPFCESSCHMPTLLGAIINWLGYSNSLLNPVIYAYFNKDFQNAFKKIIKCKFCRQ

[5] = biological target: T1, 5-hydroxytryptamine receptor 1A; experiment: Displacement of [3H]-OH-DPAT from human recombinant 5-HT1A receptor measured after 60 mins by scintillation counter method
[6] = biological target: T2, Beta-2 adrenergic receptor (Homo sapiens, UniProt P07550); experiment: Antagonist activity at human recombinant beta2 adrenoreceptor expressed in CHOK1 cells incubated for 30 mins by HTRF; format: cell-based
Target sequence in this assay (P07550 whole entry): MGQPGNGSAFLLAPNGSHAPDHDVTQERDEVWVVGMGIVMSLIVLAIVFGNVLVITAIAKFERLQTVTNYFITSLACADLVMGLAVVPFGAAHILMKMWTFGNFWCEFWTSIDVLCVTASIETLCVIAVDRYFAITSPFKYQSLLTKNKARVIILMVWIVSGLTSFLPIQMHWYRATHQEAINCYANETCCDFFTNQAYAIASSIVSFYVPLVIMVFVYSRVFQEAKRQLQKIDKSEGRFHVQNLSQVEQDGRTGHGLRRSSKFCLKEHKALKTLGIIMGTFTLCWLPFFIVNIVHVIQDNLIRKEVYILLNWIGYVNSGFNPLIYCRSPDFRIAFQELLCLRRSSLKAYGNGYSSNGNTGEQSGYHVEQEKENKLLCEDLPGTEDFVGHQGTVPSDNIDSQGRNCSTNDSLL

[7] = biological target: T2, Beta-2 adrenergic receptor; experiment: Displacement of [3H](-)CGP 12177 from human recombinant beta2 adrenoceptor after 120 mins by scintillation counting method relative to parent compound
Target sequence in this assay (P07550 whole entry, looked up): as the sequence (P07550 whole entry) above

[8] = biological target: T2, Beta-2 adrenergic receptor; experiment: Antagonist activity at human recombinant beta2 adrenoreceptor expressed in CHOK1 cells incubated for 30 mins by HTRF relative to parent compound; format: cell-based
Target sequence in this assay (P07550 whole entry, looked up): as the sequence (P07550 whole entry) above

[9] = biological target: T3, 5-hydroxytryptamine receptor 1A (Homo sapiens) (UniProt P08908); experiment: Displacement of [3H]-OH-DPAT from human recombinant 5-HT1A receptor measured after 60 mins by scintillation counter method relative to parent compound
T3 sequence (whole entry): T1 sequence (P08908 whole entry)

[10] = biological target: T2, Beta-2 adrenergic receptor; experiment: Displacement of [3H](-)CGP 12177 from human recombinant beta2 adrenoceptor after 120 mins by scintillation counting method
Target sequence in this assay (P07550 whole entry): as above

K562 = experiment: Antiproliferative activity against human K562 cells assessed as reduction in cell viability by measuring ATP level incubated for 3 days by Celltiter-Glo assay; format: functional, cell-based; conditions: K562, 72 h
Outline: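 K562 cells grown in RPMI 1640 with 50 mM HEPES and 10% FBS at 37 °C in 5% CO2, then plated at 20 000 cells per well. Compounds were log-serially diluted in DMSO, then in RPMI, to final concentrations of 10 000 nM to 0.01 nM. Cells were exposed for 3 days, and total intracellular ATP was read by CellTiter-Glo. IC50 is the geometric mean of at least two duplicate runs.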

[11] = biological target: T4, Nicotinamide phosphoribosyltransferase (Homo sapiens, UniProt P43490); experiment: Displacement of fluorescent labelled OG488 from human full length FLAG-tagged NAMPT (1 to 491 residues) expressed in HEK293-6E cells in presence of PRPP by TR-FRET assay; format: cell-based
T4 sequence (P43490 whole entry, the tested form may be a part): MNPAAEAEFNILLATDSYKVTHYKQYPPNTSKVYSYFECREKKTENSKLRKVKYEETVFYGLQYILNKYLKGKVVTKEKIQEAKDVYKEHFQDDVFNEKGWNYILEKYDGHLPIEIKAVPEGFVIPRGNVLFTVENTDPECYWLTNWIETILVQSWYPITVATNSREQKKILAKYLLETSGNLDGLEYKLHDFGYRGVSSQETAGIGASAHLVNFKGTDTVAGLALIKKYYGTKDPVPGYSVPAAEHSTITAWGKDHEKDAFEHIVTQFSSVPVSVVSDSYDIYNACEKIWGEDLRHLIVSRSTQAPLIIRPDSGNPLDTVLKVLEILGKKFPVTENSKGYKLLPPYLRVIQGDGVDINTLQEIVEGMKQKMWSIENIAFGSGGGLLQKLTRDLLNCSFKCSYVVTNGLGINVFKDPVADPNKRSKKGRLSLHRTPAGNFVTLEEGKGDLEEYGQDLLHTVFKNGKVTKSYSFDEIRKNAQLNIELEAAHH

[12] = biological target: T4, Nicotinamide phosphoribosyltransferase; experiment: Displacement of fluorescent labelled OG488 from human full length FLAG-tagged NAMPT (1 to 491 residues) expressed in HEK293-6E cells in absence of PRPP by TR-FRET assay; format: cell-based
PC-3 = experiment: Antiproliferative activity against human PC3 cells assessed as reduction in cell viability by Celltiter-Glo assay; format: functional, cell-based
Outline: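 PC3 cells from ATCC, authenticated by STR analysis. Viability was read by CellTiter-Glo, and cell EC50 is the geometric mean of at least two duplicate runs.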

SMILES | Papp at 7 h [3] [×10⁻⁶ cm/s] | IC50 [4] [nM] | Ki [5] [nM] | IC50 [6] [nM] | fold change (FC) [7] | fold change (FC) [8] | fold change (FC) [9] | Ki [10] [nM] | further results
CC1(CCCCCC(=O)NCCOCCOCC(=O)N2CCN(C(=O)c3cc(Cc4n[nH]c(=O)c5ccccc45)ccc3F)CC2)C(/C=C/C=C/C=C2/N(CCCS(=O)(=O)O)c3ccc(S(=O)(=O)O)cc3C2(C)C)=[N+](CCCS(=O)(=O)[O-])c2ccc(S(=O)(=O)O)cc21 (configuration not stated) |  |  |  |  |  |  |  |  | EC50 (DLD-1 [1]): 70000 nM; EC50 (DLD-1 [2]): 600 nM
O=C(c1cc(Cc2n[nH]c(=O)c3ccccc23)ccc1F)N1CCNCC1 | 0.081 |  |  |  |  |  |  |  | EC50 (DLD-1 [1]): > 100000 nM; EC50 (DLD-1 [2]): 200 nM
C=CCc1ccccc1OCC(O)CNC(C)C (configuration not stated) [ALPRENOLOL] | 10.9 | 630 | 21.6 |  |  |  |  |  | 
CC(C)NCC(O)COc1ccccc1CCCSCC(=O)NCCOCCOCCNC(=O)C1C(C(=O)O)C(C(=O)O)C1C(=O)O (configuration not stated) |  | > 10000 | 1720 | 380 | 24.6 | 5.27 | 35.2 | 78.6 | 
CC(C)NCC(O)COc1ccccc1CCCSCC(=O)NCCOCCOCCN (configuration not stated) |  | > 10000 | 2860 | 19 | 0.19 | 0.26 | 6.32 | 2.9 | 
C=CCc1ccccc1OCC(O)CNCCOCCOCCOCCOCCNC(=O)CS(=O)(=O)O (configuration not stated) |  | > 1000 | 261 | 83.4 | 150 | 25.3 | 12.1 | 752 | 
CC(C)(C)OC(=O)NCCOCCOCC(=O)N1CCN(C(=O)c2cc(Cc3n[nH]c(=O)c4ccccc34)ccc2F)CC1 |  |  |  |  |  |  |  |  | EC50 (DLD-1 [1]): > 100000 nM; EC50 (DLD-1 [2]): 700 nM
Cc1nc(Nc2ncc(C(=O)Nc3c(C)cccc3Cl)s2)cc(N2CCN(CCOCCOCCNC(=O)C3C(C(=O)O)C(C(=O)O)C3C(=O)O)CC2)n1 (configuration not stated) | 0.0122 |  |  |  |  |  |  |  | IC50 (K562): 183 nM
Cc1nc(Nc2ncc(C(=O)Nc3c(C)cccc3Cl)s2)cc(N2CCN(CCOCCOCCNC(=O)OC(C)(C)C)CC2)n1 | 0.0065 |  |  |  |  |  |  |  | IC50 (K562): 1.64 nM
O=C(O)C1C(C(=O)O)C(C(=O)NCCOCCOCC(=O)N2CCN(C(=O)c3cc(Cc4n[nH]c(=O)c5ccccc45)ccc3F)CC2)C1C(=O)O (configuration not stated) |  |  |  |  |  |  |  |  | EC50 (DLD-1 [1]): > 100000 nM; EC50 (DLD-1 [2]): 7800 nM
C=CCc1ccccc1OCC(O)CNCCOCCOCCOCCOCCN (configuration not stated) |  | > 1000 | 35.8 | 100 | 20.6 | 30.3 | 1.66 | 10.3 | 
CC(C)(C)OC(=O)NCCOCCOCC(=O)NCc1cccc(C(=O)N2CCC(CCCCNC(=O)/C=C/c3cccnc3)CC2)c1 | 1.2 |  |  |  |  |  |  |  | Ki [11]: 0.2 nM; Ki [12]: 14 nM; IC50 (PC-3): 30.7 nM
O=C(/C=C/c1cccnc1)NCCCCC1CCN(C(=O)c2cccc(CNC(=O)COCCOCCNC(=O)C3C(C(=O)O)C(C(=O)O)C3C(=O)O)c2)CC1 (configuration not stated) |  |  |  |  |  |  |  |  | Ki [11]: 5.9 nM; Ki [12]: 359 nM; IC50 (PC-3): 7330 nM
CC1(CCCCCC(=O)NCCOCCOCC(=O)NCc2cccc(C(=O)N3CCC(CCCCNC(=O)/C=C/c4cccnc4)CC3)c2)C(/C=C/C=C/C=C2/N(CCCS(=O)(=O)O)c3ccc(S(=O)(=O)O)cc3C2(C)C)=[N+](CCCS(=O)(=O)[O-])c2ccc(S(=O)(=O)O)cc21 (configuration not stated) |  |  |  |  |  |  |  |  | Ki [11]: 1.3 nM; Ki [12]: 141 nM; IC50 (PC-3): 197 nM
Cc1nc(Nc2ncc(C(=O)Nc3c(C)cccc3Cl)s2)cc(N2CCNCC2)n1 | 0.0371 |  |  |  |  |  |  |  | 
COC(=O)CSCCCc1ccccc1OCC(O)CNC(C)C (configuration not stated) | 0.0436 | 2900 | 56.1 | 72 | 1 | 1 | 1 | 15 | 
O=C(/C=C/c1cccnc1)NCCCCC1CCN(C(=O)c2cccc(CNC(=O)COCCOCCNC(=O)CS(=O)(=O)O)c2)CC1 |  |  |  |  |  |  |  |  | Ki [11]: 7.9 nM; Ki [12]: 285 nM; IC50 (PC-3): 7230 nM
C=CCc1ccccc1OCC(O)CNCCOCCOCCOCCOCCNC(=O)C1C(C(=O)O)C(C(=O)O)C1C(=O)O (configuration not stated) | 0.0012 | > 1000 | 1780 | > 1000 | 1024 | 303 | 82.4 | 512 | 

SMILES | Papp at 7 h [3] [×10⁻⁶ cm/s] | IC50 [4] [nM] | Ki [5] [nM] | IC50 [6] [nM] | fold change (FC) [7] | fold change (FC) [8] | fold change (FC) [9] | Ki [10] [nM] | further results
CC(C)NCC(O)COc1ccccc1CCCSCC(=O)NCCOCCOCCNC(=O)CCCCCC1(C)C(/C=C/C=C/C=C2/N(CCCS(=O)(=O)O)c3ccc(S(=O)(=O)O)cc3C2(C)C)=[N+](CCCS(=O)(=O)[O-])c2ccc(S(=O)(=O)O)cc21 (configuration not stated) |  | > 10000 | 925 | 96 | 1.73 | 1.33 | 18.9 | 26 | 
O=C(/C=C/c1cccnc1)NCCCCC1CCN(C(=O)c2ccccc2)CC1 [DAPORINAD] | 39.5 |  |  |  |  |  |  |  | IC50 (PC-3): 6 nM
NCc1cccc(C(=O)N2CCC(CCCCNC(=O)/C=C/c3cccnc3)CC2)c1 | 0.092 |  |  |  |  |  |  |  | Ki [11]: 1.1 nM; Ki [12]: 55 nM; IC50 (PC-3): 30.2 nM
Cc1nc(Nc2ncc(C(=O)Nc3c(C)cccc3Cl)s2)cc(N2CCN(CCOCCOCCNC(=O)CS(=O)(=O)O)CC2)n1 | 0.0274 |  |  |  |  |  |  |  | IC50 (K562): 120 nM
O=C(c1cc(Cc2n[nH]c(=O)c3ccccc23)ccc1F)N1CCN(C(=O)C2CC2)CC1 [OLAPARIB] | 3.37 |  |  |  |  |  |  |  | EC50 (DLD-1 [1]): 19000 nM; EC50 (DLD-1 [2]): 100 nM
Cc1nc(Nc2ncc(C(=O)Nc3c(C)cccc3Cl)s2)cc(N2CCN(CCO)CC2)n1.O [DASATINIB] | 1.49 |  |  |  |  |  |  |  | IC50 (K562): 0.638 nM
Cc1sc2c(c1C)C(c1ccc(Cl)cc1)=N[C@@H](CC(=O)OC(C)(C)C)c1nnc(C)n1-2 | 2.24 |  |  |  |  |  |  |  | 
NCCOCCOCC(=O)NCc1cccc(C(=O)N2CCC(CCCCNC(=O)/C=C/c3cccnc3)CC2)c1 | 0.016 |  |  |  |  |  |  |  | Ki [11]: 1.9 nM; Ki [12]: 60 nM; IC50 (PC-3): 296 nM
NCCOCCOCC(=O)N1CCN(C(=O)c2cc(Cc3n[nH]c(=O)c4ccccc34)ccc2F)CC1 | 0.00119 |  |  |  |  |  |  |  | EC50 (DLD-1 [1]): > 100000 nM; EC50 (DLD-1 [2]): 600 nM
Cc1nc(Nc2ncc(C(=O)Nc3c(C)cccc3Cl)s2)cc(N2CCN(CCOCCOCCN)CC2)n1 | 0.056 |  |  |  |  |  |  |  | IC50 (K562): 628 nM
C=CCc1ccccc1OCC(O)CNCCOCCOCCOCCOCCNC(=O)OC(C)(C)C (configuration not stated) |  | > 1000 | 24.1 | 6.9 | 7.4 | 2.09 | 1.12 | 3.7 | 
O=C(CS(=O)(=O)O)NCCOCCOCC(=O)N1CCN(C(=O)c2cc(Cc3n[nH]c(=O)c4ccccc34)ccc2F)CC1 |  |  |  |  |  |  |  |  | EC50 (DLD-1 [1]): 53000 nM; EC50 (DLD-1 [2]): 1100 nM
Cc1nc(Nc2ncc(C(=O)Nc3c(C)cccc3Cl)s2)cc(N2CCN(CCOCCOCCNC(=O)CCCCCC3(C)C(/C=C/C=C/C=C4/N(CCCS(=O)(=O)O)c5ccc(S(=O)(=O)O)cc5C4(C)C)=[N+](CCCS(=O)(=O)[O-])c4ccc(S(=O)(=O)O)cc43)CC2)n1 (configuration not stated) |  |  |  |  |  |  |  |  | IC50 (K562): 29.1 nM
CC(C)NCC(O)COc1ccccc1CCCSCC(=O)NCCOCCOCCNC(=O)CS(=O)(=O)O (configuration not stated) |  | > 10000 | 1780 | 86 | 1.09 | 1.19 | 15.1 | 16.4 | 
CC(C)NCC(O)COc1ccccc1CCCSCC(=O)NCCOCCOCCNC(=O)OC(C)(C)C (configuration not stated) | 0.0189 | 640 | 48.9 | 22 | 0.21 | 0.31 | 0.871 | 3.2 | 
Cc1nn(C)cc1-c1ccc2cc(CCN3CCC[C@H]3C)ccc2n1 | 1.13 |  |  |  |  |  |  |  | 
C=CCc1ccccc1OCC(O)CNCCOCCOCCOCCOCCNC(=O)CCCCCC1(C)C(/C=C/C=C/C=C2/N(CCCS(=O)(=O)O)c3ccc(S(=O)(=O)O)cc3C2(C)C)=[N+](CCCS(=O)(=O)[O-])c2ccc(S(=O)(=O)O)cc21 (configuration not stated) |  | > 1000 | 2860 | 500 | 1090 | 151 | 132 | 547 | 
